Laboratory results from PubChem BioAssay AID588730 (Vanderbilt Specialized Chemistry Center, 2011).
Activity calls are given as the source filed them.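 Rule for the calls: active = fold shift at most 0.5 or above 2, or agonist peak response under 75 or over 125 percent; inactive = the rest.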

Target: Metabotropic glutamate receptor 6 (Homo sapiens) (UniProt O15303)
Experiment: Fold shift in glutamate response at human mGluR6, Tl+ flux in HEK/GIRK cells, selectivity profiling for mGluR5 PAMs (AID 588730)
Conditions: HEK/GIRK hmGluR6, thallium flux, glutamate CRC fold shift, at 10 µM; for Emax: measured here: glutamate max response with compound
Outline: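 Assay system: human mGlu6 in HEK/GIRK cells. Signal: FluoZin2 thallium flux fluorescence. Evaluation: fold shift, ratio of control glutamate EC50 to EC50 with compound.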

Sequence of Metabotropic glutamate receptor 6 (Homo sapiens) (O15303 whole entry, looked up): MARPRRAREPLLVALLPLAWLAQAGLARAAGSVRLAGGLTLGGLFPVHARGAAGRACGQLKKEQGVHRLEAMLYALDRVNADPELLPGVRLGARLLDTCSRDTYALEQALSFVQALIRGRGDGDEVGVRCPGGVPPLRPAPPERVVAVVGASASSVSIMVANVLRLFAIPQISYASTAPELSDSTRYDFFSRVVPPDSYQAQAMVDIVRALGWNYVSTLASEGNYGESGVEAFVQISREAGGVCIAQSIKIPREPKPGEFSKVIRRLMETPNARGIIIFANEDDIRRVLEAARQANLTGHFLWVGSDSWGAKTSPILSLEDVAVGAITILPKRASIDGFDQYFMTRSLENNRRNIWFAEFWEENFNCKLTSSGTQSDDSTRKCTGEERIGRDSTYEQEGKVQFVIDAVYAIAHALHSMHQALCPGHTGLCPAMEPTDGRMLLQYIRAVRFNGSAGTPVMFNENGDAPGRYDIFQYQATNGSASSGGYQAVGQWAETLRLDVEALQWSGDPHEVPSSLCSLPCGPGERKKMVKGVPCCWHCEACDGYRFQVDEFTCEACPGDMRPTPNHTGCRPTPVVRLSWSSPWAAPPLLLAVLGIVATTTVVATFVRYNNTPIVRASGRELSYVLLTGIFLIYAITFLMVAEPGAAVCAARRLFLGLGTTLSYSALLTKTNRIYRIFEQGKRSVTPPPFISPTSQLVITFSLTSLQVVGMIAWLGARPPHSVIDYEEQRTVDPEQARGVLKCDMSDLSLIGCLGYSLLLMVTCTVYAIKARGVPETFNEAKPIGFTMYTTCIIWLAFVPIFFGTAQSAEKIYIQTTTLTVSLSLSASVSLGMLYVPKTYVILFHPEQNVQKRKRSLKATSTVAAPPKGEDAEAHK

`CC1(NC(=O)c2ccc(C#Cc3cccc(F)c3)cn2)COC1` was tested, and the fold shift was 0.98 (inactive) and the Emax was 90%.
For `C[C@@H](NC(=O)c1ccc(C#Cc2cccc(F)c2)cn1)C(C)(C)O`, the fold shift was 1.04 (inactive) and the Emax was 93%.
